The text below walks through data of ChEMBL document CHEMBL1806389, “Synthesis, in vitro and in vivo evaluation of fluorine-18 labelled FE-GW405833 as a PET tracer for type 2 cannabinoid receptor imaging” (Bioorg Med Chem, 2011).

Where “and” joins values, the source holds several entries; their conditions need not be identical. Identical values can stand only once. Calls of active or inactive are those of the source. No cut-off for these calls is given here.

Data set [1] relates to Striatum. As to the kind of experiment: In vivo binding affinity to human CB2 receptor D80N mutant expressed in Fisher rat […] at 37 MBq, iv after up to 60 mins by microPET study. The settings on record: 37 M, tested as the 18F-labelled form. It counts as functional, organism-based.
For data set [2], the target named is T1, Cannabinoid receptor 2 (Homo sapiens, UniProt P34972). As to the kind of experiment: Inverse agonist activity at human CB2 receptor expressed in CHO cells assessed as effect on [35S]-GTPgammaS binding after 1 hrs by beta counting relative to control. It counts as functional, cell-based. The settings on record: tested as the 18F-labelled form.
The test system of data set [3] is Heart. Kind of data set: Biodistribution in NMRI mouse heart at 6 MBq/ml, iv after 2 mins by gamma counting. The format is ADME, organism-based. The note with it: in vivo. The procedure, abridged: (§1)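 Tracer formulated in saline at about 6 MBq/ml (diluted HPLC-purified product); 100 µl given into a tail vein. Mice killed by decapitation at 2 or 60 min p.i.; organs, body parts and blood dissected, weighed and gamma-counted. Values as %ID (cpm in organ/total cpm recovered), %ID/g, or SUV. Total blood mass taken as 7% of body mass. Mean SD, n = 4 per time point.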

Data set [4] in a line: Biodistribution in NMRI mouse urine at 6 MBq/ml, iv after 2 mins by gamma counting. The format is ADME, organism-based. The note with it: in vivo. The procedure, abridged: as §1
Data set [5] can be described thus: Metabolic stability in NMRI mouse plasma at 6 MBq/ml, iv after 2 mins by HPLC analysis. The format is ADME, organism-based. The settings on record: read-out: Stability. The procedure, abridged: (§2)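 Normal NMRI mice were given the tracer IV, and plasma and brain were sampled at 2, 10 or 30 min. The percentage of intact tracer was measured by reversed-phase HPLC with 0.05 M ammonium acetate pH 6.9/acetonitrile eluent, 30/70 for plasma and 40/60 for brain, at 1 ml/min.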

Data set [6] deals with Pancreas. As to the kind of experiment: Biodistribution in NMRI mouse pancreas at 6 MBq/ml, iv after 60 mins by gamma counting. The format is ADME, organism-based. The note with it: in vivo, 1 h. The procedure, abridged: as §1
The nature of data set [7]: Biodistribution in NMRI mouse urine at 6 MBq/ml, iv after 60 mins by gamma counting. The settings on record: in vivo, 1 h. It counts as ADME, organism-based. The procedure, abridged:
as §1

Data set [8] in a line: Metabolic stability in NMRI mouse brain at 6 MBq/ml, iv after 30 mins by HPLC analysis. It counts as ADME, organism-based. The note with it: read-out: Stability. Put shortly: as §2
The test system of data set [9] is Heart. Kind of data set: Biodistribution in NMRI mouse heart at 6 MBq/ml, iv after 60 mins by gamma counting. The format is ADME, organism-based. The settings on record: in vivo, 1 h. Put shortly: as §1
In data set [10] the test system is Pancreas. Kind of data set: Biodistribution in NMRI mouse pancreas at 6 MBq/ml, iv after 2 mins by gamma counting. It counts as ADME, organism-based. The settings on record: in vivo. Put shortly: as §1
Data set [11] addresses T1, Cannabinoid receptor 2. Kind of data set: Displacement of [3H]-CP55940 from human CB2 receptor expressed in CHO cells after 1 hrs by beta counting. It counts as cell-based.
Data set [12] can be described thus: Metabolic stability in NMRI mouse brain at 6 MBq/ml, iv after 2 mins by HPLC analysis. It counts as ADME, organism-based. The note with it: read-out: Stability. The procedure, abridged:
as §2

Data set [13] concerns Lung. As to the kind of experiment: Biodistribution in NMRI mouse lungs at 6 MBq/ml, iv after 2 mins by gamma counting. The format is ADME, organism-based. The settings on record: in vivo. The procedure, abridged:
as §1

Data set [14] has as its system Spleen. As to the kind of experiment: Biodistribution in NMRI mouse spleen at 6 MBq/ml, iv after 60 mins by gamma counting. It counts as ADME, organism-based. The settings on record: in vivo, 1 h. Put shortly: as §1
Data set [15] deals with Lung. Kind of data set: Biodistribution in NMRI mouse lungs at 6 MBq/ml, iv after 60 mins by gamma counting. It counts as ADME, organism-based. The settings on record: in vivo, 1 h. Put shortly:
as §1

Data set [16] deals with Kidney. Kind of data set: Biodistribution in NMRI mouse kidney at 6 MBq/ml, iv after 60 mins by gamma counting. The format is ADME, organism-based. The note with it: in vivo, 1 h. The procedure, abridged:
as §1

A short description of data set [17]: Octanol-phosphate buffer partition coefficient, log D of the compound at pH 7.4. It counts as physicochemical. Put shortly: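 Radiolabelled tracer partitioned between 1-octanol and 0.025 M phosphate buffer pH 7.4; log D from distribution of radioactivity.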
Data set [18] concerns Intestine. Kind of data set: Biodistribution in NMRI mouse intestine at 6 MBq/ml, iv after 60 mins by gamma counting. The note with it: in vivo, 1 h. The format is ADME, organism-based. The procedure, abridged:
as §1

Data set [19] relates to Stomach. Kind of data set: Biodistribution in NMRI mouse stomach at 6 MBq/ml, iv after 2 mins by gamma counting. It counts as ADME, organism-based. The note with it: in vivo. The procedure, abridged: as §1
Data set [20] concerns Blood. As to the kind of experiment: Biodistribution in NMRI mouse blood at 6 MBq/ml, iv after 60 mins by gamma counting. The format is ADME, organism-based. The note with it: in vivo, 1 h. Put shortly: as §1
Data set [21] has as its system Brain. As to the kind of experiment: Biodistribution in NMRI mouse brain at 6 MBq/ml, iv after 2 mins by gamma counting. It counts as ADME, organism-based. The settings on record: in vivo. Put shortly: as §1
The subject of data set [22] is Liver. Kind of data set: Biodistribution in NMRI mouse liver at 6 MBq/ml, iv after 2 mins by gamma counting. It counts as ADME, organism-based. The note with it: in vivo. The procedure, abridged: as §1
Data set [23] has as its system Intestine. Kind of data set: Biodistribution in NMRI mouse intestine at 6 MBq/ml, iv after 2 mins by gamma counting. The format is ADME, organism-based. The note with it: in vivo. Put shortly: as §1
The test system of data set [24] is Brain. Kind of data set: Biodistribution in NMRI mouse brain at 6 MBq/ml, iv after 60 mins by gamma counting. The format is ADME, organism-based. The settings on record: in vivo, 1 h. Put shortly: as §1
Data set [25] addresses Cannabinoid receptor 1 (Homo sapiens, UniProt P21554). As to the kind of experiment: Displacement of [3H]-SR141716A from human CB1 receptor expressed in CHO cells after 1 hrs by beta counting. The format is cell-based.
Data set [26] has as its system Stomach. Kind of data set: Biodistribution in NMRI mouse stomach at 6 MBq/ml, iv after 60 mins by gamma counting. The format is ADME, organism-based. The settings on record: in vivo, 1 h. The procedure, abridged: as §1
A short description of data set [27]: Metabolic stability in NMRI mouse brain at 6 MBq/ml, iv after 10 mins by HPLC analysis. The settings on record: read-out: Stability. It counts as ADME, organism-based. Put shortly: as §2
The test system of data set [28] is Kidney. Kind of data set: Biodistribution in NMRI mouse kidney at 6 MBq/ml, iv after 2 mins by gamma counting. The note with it: in vivo. The format is ADME, organism-based. The procedure, abridged:
as §1

Data set [29] deals with T1, Cannabinoid receptor 2. Kind of data set: Inverse agonist activity at human CB2 receptor expressed in CHO cells assessed as effect on [35S]-GTPgammaS binding after 1 hrs by beta counting. The format is functional, cell-based.
The test system of data set [30] is Spleen. As to the kind of experiment: Biodistribution in NMRI mouse spleen at 6 MBq/ml, iv after 2 mins by gamma counting. It counts as ADME, organism-based. The note with it: in vivo. The procedure, abridged: as §1
A short description of data set [31]: Metabolic stability in NMRI mouse plasma at 6 MBq/ml, iv after 10 mins by HPLC analysis. The format is ADME, organism-based. The settings on record: read-out: Stability. The procedure, abridged:
as §2

Data set [32] can be described thus: Metabolic stability in NMRI mouse plasma at 6 MBq/ml, iv after 30 mins by HPLC analysis. The format is ADME, organism-based. The settings on record: read-out: Stability. The procedure, abridged:
as §2

For data set [33], the system named is Blood. As to the kind of experiment: Biodistribution in NMRI mouse blood at 6 MBq/ml, iv after 2 mins by gamma counting. The format is ADME, organism-based. The settings on record: in vivo. Put shortly:
as §1

Data set [34] has as its system Liver. Kind of data set: Biodistribution in NMRI mouse liver at 6 MBq/ml, iv after 60 mins by gamma counting. The format is ADME, organism-based. The note with it: in vivo, 1 h. The procedure, abridged:
as §1

Data set [35] concerns Striatum. Kind of data set: In vivo binding affinity to human CB2 receptor D80N mutant expressed in Fisher rat right striatum at 37 MBq, iv after 60 mins by microPET study relative to left striatum. It counts as functional. Put shortly:
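Normal 8-week-old Fisher rat received stereotactic AAV2/7-eGFP-T2A-hCB2R(D80N) vector in the right striatum and a control eGFP vector in the left striatum. Scanned 34 days later under 3% isoflurane in 2.0 L/min oxygen. Dynamic microPET started immediately after IV injection of about 37 MBq tracer. Images spatially normalized to stereotactic space; striatal time-activity curves from predefined volumes of interest.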

Data set [36] has as its system Brain. Kind of data set: Biodistribution in Wistar rat brain after 60 mins. The format is ADME, organism-based. The settings on record: in vivo, 1 h.

T1 sequence (P34972 whole entry): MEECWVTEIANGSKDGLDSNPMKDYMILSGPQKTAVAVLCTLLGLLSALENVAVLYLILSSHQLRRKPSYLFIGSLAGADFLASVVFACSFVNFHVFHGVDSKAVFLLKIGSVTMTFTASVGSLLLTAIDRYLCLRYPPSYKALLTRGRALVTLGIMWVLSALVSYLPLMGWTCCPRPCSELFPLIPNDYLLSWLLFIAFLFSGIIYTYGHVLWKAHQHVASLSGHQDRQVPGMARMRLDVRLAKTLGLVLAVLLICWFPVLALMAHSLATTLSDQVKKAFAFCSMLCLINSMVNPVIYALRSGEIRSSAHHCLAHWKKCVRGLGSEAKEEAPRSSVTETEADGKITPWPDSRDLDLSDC
Sequence of Cannabinoid receptor 1 (P21554 whole entry): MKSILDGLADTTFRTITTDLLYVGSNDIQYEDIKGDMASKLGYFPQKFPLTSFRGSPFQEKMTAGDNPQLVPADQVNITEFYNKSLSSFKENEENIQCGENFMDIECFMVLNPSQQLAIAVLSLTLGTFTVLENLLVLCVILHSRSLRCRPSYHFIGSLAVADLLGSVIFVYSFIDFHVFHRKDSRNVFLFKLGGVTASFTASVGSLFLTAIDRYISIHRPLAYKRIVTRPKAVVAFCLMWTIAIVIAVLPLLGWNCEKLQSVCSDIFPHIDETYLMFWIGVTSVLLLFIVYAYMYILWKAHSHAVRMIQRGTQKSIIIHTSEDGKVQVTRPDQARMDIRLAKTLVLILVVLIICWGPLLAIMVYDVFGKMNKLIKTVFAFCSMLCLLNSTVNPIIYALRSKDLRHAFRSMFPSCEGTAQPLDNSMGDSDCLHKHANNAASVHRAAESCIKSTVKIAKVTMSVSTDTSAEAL

As to `Cc1c(CCN2CCOCC2)c2cc(OCCF)ccc2n1C(=O)c1cccc(Cl)c1Cl`, the result in data set [1] was Active. The Emax in [2] is -82%.

With `Cc1c(CCN2CCOCC2)c2cc(OCC[18F])ccc2n1C(=O)c1cccc(Cl)c1Cl`, the SUV was 2.7 in data set [3]; 0.8 in data set [6]; 0.7 in [9]; 1.2 in data set [10]; 4.5 in data set [13]; 1.1 in [14]. For the same compound, the SUV in [15] stood at 0.8; in data set [16] it was 1.2; in [20], 0.7; in data set [21], 1; in data set [22], 9.1; in data set [24], 0.6. Also, the SUV in [28] amounted to 5.5; in data set [30] it was 3.3; in [33], 0.6; in data set [34], 4. For the same compound, the Drug uptake in data set [4] is 0.1 %ID; in data set [7], 1.4 %ID; in [16], 2.2 %ID and 3.4 % ID/g; in [18], 35.7 %ID; in [19], 1.3 %ID; in [20] it was 5 %ID and 2.1 % ID/g. Also, the Drug uptake is 1.3 %ID and 2.9 % ID/g in [21]; 47.4 %ID and 26.3 % ID/g in [22]; 8.9 %ID in data set [23]; 0.7 %ID and 1.6 % ID/g in data set [24]; 1.8 %ID in data set [26]; 9.8 %ID and 15.8 % ID/g in data set [28]. In addition, the Drug uptake was 4.5 %ID and 1.9 % ID/g in data set [33]; 23.7 %ID and 11.4 % ID/g in data set [34]. Besides, the remaining at 2 min in [5] was 84%; in data set [12] it was 95%. Besides, the results for the remaining at 0.5 h in data set [8] and in data set [32] were 48% and 12%, respectively. Besides, the Ki was 0.027 µM in [11] and 10 µM in data set [25]. In addition, the logD in data set [17] was found to be 2.8. In addition, the remaining at 10 min in data set [27] came out at 79%; in [31], 52%. The EC50 in [29] is 0.0179 µM.

For the compound `Cc1c(CCN2CCOCC2)c2cc(O[11CH3])ccc2n1C(=O)c1cccc(Cl)c1Cl`, the Ratio in data set [35] is on record as 1.6. In [36], this compound showed a Drug uptake of 0.1 %ID.
